Assay outcomes (PubChem)
CCR6 antag – antagonists of human CCR6 receptor; P51684; CHO-K1 CCR6 PathHunter beta-arrestin, luminescence, CCL20-stimulated; inhibition, % at 20 µM; hit rate 0.49% among 340,000; AID 493098;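 active means compounds whose inhibition of the agonist-driven luminescence signal at 20 µM reaches about 50%, limit read from the data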;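 further: cells stimulated with CCL20 at 14 nM final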
Target sequence (P51684 whole entry, looked up): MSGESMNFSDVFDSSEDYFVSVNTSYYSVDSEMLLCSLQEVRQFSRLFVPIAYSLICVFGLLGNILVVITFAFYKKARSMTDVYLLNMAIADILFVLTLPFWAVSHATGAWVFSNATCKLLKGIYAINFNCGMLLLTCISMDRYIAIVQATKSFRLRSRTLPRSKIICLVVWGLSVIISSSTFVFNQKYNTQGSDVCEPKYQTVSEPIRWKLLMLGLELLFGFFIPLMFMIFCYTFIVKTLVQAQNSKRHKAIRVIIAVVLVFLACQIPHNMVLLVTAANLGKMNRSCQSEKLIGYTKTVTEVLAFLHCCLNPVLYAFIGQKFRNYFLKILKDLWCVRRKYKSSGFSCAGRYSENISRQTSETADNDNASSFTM
m5-HT2A agonist – activates the mouse 5-HT2A serotonin receptor; CHO-K1 mHTR2A beta-arrestin complementation, luminescence; percent of 30 µM serotonin response; activation, % at 7.6 µM; hit rate 0.66% among 360,000;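 active means activation above a run cutoff, the mean activation of all tested compounds plus 3 SD, cut at about 14% in these data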
APJ ag – activates the human apelin receptor APJ. AID 2520. hit rate 0.11% among 330,000. activation, % at 20 µM. CHO-K1 APJ PathHunter beta-arrestin, luminescence; 0% DMSO wells, 100% apelin. P35414;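 active means activation more than six SD over the plate average, tested at 20 µM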
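assay system = CHO-K1 APJ beta-arrestin complementation cell line | input = cell density 1000 per well | dosing = compound 20 µM once, DMSO 1% | timing = compound 90 min 25 °C, reagent 1 h | measured by = luminescence from split beta-galactosidase complementation, Galacton Star/Emerald II substrate | read-out basis = APJ agonist activity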
APJ antag – antagonists of human APJ apelin receptor | P35414 | inhibition, % at 20 µM | CHO-K1 APJ beta-arrestin complementation, luminescence | hit rate 0.32% among 330,000;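 active means inhibition above about 40% at 20 µM, limit read from the data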;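 further: cells challenged with 10 nM apelin-13 agonist together with compound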
NTR1 agonist – activates human neurotensin receptor 1; P30989; activation, % at 20 µM; NTR1-U2OS beta-arrestin-GFP spot imaging, agonist mode; hit rate 0.17% among 330,000; AID 493036;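 active means activation at or above 40% of the spot to cytoplasm intensity ratio, with at least 20 cells analyzed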
CXCR6 block – blocks human CXCR6 beta-arrestin recruitment | O00574 | inhibition, % at 20 µM | CHO-K1 PathHunter CXCR6 beta-arrestin, luminescence | AID 602244 | hit rate 0.36% among 360,000; in the data active means inhibition above about 34%, passing the limit was not always enough;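 further: antagonist mode with CXCL16 agonist at 10 nM final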
OPRM1 ag – activates human mu opioid receptor in HTR2A counterscreen; hit rate 5.3% among 2,300; activation, % at 9.3 µM; shares compounds with m5-HT2A agonist; U2OS OPRM1 beta-arrestin PathHunter, luminescence; DMSO 0%, DAMGO 9.3 µM 100%;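 active means mean activation above the mean of DMSO-only wells plus 3 SD, cut at about 0.5% in these data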
HTR2A ag conf – mouse HTR2A agonism confirmed | shares compounds with m5-HT2A agonist | CHO-K1 PathHunter beta-arrestin recruitment, luminescence; DMSO 0%, 30 µM serotonin 100% | activation, % at 7.6 µM | hit rate 19% among 2,300 | AID 624381;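 active means mean activation across triplicates above the hit threshold derived in the original primary screen, cut at about 15% in these data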
Large screens that a line does not name were inactive (follow-up assays come after a bar, where shown). Hits are enriched below; roughly 1.5% of the tested compounds scored in any of these assays.

CCOC(=O)c1ccc(NC(=O)NNC(=O)CCc2ccc(OC)cc2)cc1	none
Cc1ccc(C(=O)NNC(=O)Cn2ccc(C(F)(F)F)n2)o1	m5-HT2A agonist 16.1 | OPRM1 ag inactive | HTR2A ag conf inactive
CC(CN1CCCCC1)C(=O)NNC(=O)C12CC3CC(CC(C3)C1)C2 (centres undefined)	m5-HT2A agonist 16 | OPRM1 ag inactive | HTR2A ag conf inactive
Cc1noc(C)c1S(=O)(=O)N1CCCC(C(=O)N2CCN(C3CCCCC3)CC2)C1 (centres undefined)	none
Cc1cc(C)cc(OCC(=O)Nc2cccc(S(=O)(=O)NC3=NCCC3)c2)c1	none
O=C(Cc1ccccc1)Oc1coc(CSc2ncccn2)cc1=O	none
CC(=O)N1c2ccc(S(=O)(=O)NCCC(=O)Nc3ncccc3C)cc2CC1C (centres undefined)	m5-HT2A agonist 15 | OPRM1 ag inactive | HTR2A ag conf inactive
CCOc1cc(N2CCOCC2)c(OCC)cc1NC(=O)c1ccc(OC(C)C)cc1	none
COc1ccc(/C=N/NC(=O)CCc2nc3ccccc3[nH]2)cc1	m5-HT2A agonist 16.4 | OPRM1 ag inactive | HTR2A ag conf inactive
COc1cccc(OC)c1CNC(=O)C1CCC(=O)N(CC2CCCCC2)C1 (centres undefined)	none
Cc1cc(OCC(=O)OCC(=O)N(C)Cc2ccccc2C)ccc1Cl	none
COc1ccc2c(c1)OC(=O)CC2c1cc(OC)c(OC)c(OC)c1 (centres undefined)	none (no result: APJ ag, APJ antag)
O=C(NC(=S)Nc1nc2c(s1)CCCC2)c1ccc(C(=O)c2ccccc2)cc1	none
CC(OC(=O)CCCN=C1NS(=O)(=O)c2ccccc21)C(=O)Nc1ccccc1F (centres undefined)	m5-HT2A agonist 25 | OPRM1 ag inactive | HTR2A ag conf inactive
COc1cc(C(=O)Nc2cccc(-c3nncn3C)c2)cc(OC)c1OC	m5-HT2A agonist 15 | OPRM1 ag inactive | HTR2A ag conf inactive
CCCNC(=O)C[C@@H]1C[C@H]2c3cc(NC(=O)c4ccc5c(c4)OCO5)ccc3O[C@H]2[C@@H](CO)O1	none (no result: CCR6 antag, APJ ag, APJ antag, NTR1 agonist)
CC(C)(C)N1CC23CCC(C[C@@H]2C1=O)O3 (some centres undefined)	none
CCCCc1cn([C@@H](CCCCNC(=O)OC(C)(C)C)C(=O)N2CCN(C(=O)OC(C)(C)C)CC2)nn1	m5-HT2A agonist 15.7 | OPRM1 ag inactive | HTR2A ag conf inactive
COC(=O)C[C@H]1CC[C@@H](NC(=O)C2CC2)[C@@H](CO)O1	m5-HT2A agonist 17.8 (no result: CCR6 antag, APJ ag, APJ antag, NTR1 agonist, CXCR6 block) | OPRM1 ag inactive | HTR2A ag conf inactive
C[C@@H]1c2ccccc2N2C[C@H](Cc3ccc(C(=O)c4ccccc4)cc3)C[C@@H]12	m5-HT2A agonist 16 (no result: CCR6 antag, APJ ag, APJ antag, NTR1 agonist) | OPRM1 ag inactive | HTR2A ag conf inactive
CCCCC[C@@H](C)N1C[C@H](COCc2ccccc2)Oc2cc(N3CC[C@H](O)C3)ccc2S1(=O)=O	none (no result: CCR6 antag, APJ ag, APJ antag, NTR1 agonist)
O=C(CCCN1C(=O)CSc2ncccc21)N1CCN(Cc2ccccc2)CC1	m5-HT2A agonist 107 | OPRM1 ag inactive | HTR2A ag conf inactive
CCOC(=O)[C@H]1[C@H]2COc3ccc(C)cc3[C@@H]2N2C(=O)CN(Cc3ccco3)C(=O)[C@@]12C	m5-HT2A agonist 15 | OPRM1 ag inactive | HTR2A ag conf inactive
COc1ccc(Cc2c(O)nc(SCC(C)C)[nH]c2=O)cc1	m5-HT2A agonist 14 | OPRM1 ag inactive | HTR2A ag conf inactive
CCN(CC)C(=O)Cn1cc(C(=O)C(=O)N2CCN(C)CC2)c2ccccc21	m5-HT2A agonist 16 | OPRM1 ag inactive | HTR2A ag conf inactive
COc1ccc(/C=C2\C(=O)ON=C2c2ccccc2)cc1	none
O=C(NCc1cccs1)c1ccc(Cl)c(S(=O)(=O)N2CCOCC2)c1	none (no result: CCR6 antag, APJ ag, APJ antag, NTR1 agonist)
S=c1[nH]nc(C2CCCCC2)n1Cc1ccccc1	m5-HT2A agonist 14.9 | OPRM1 ag inactive | HTR2A ag conf inactive
CCOc1cccc2sc(N(CCCN(C)C)C(=O)c3ccc(S(=O)(=O)N4CCc5ccccc5C4)cc3)nc12	none
Cc1cc2oc(C(=O)NCc3ccccc3)cc(=O)c2cc1C	none
O=C1CCc2cc(NS(=O)(=O)c3ccccc3)cc3c2N1CC3	none
COc1ccc(NC(=O)Cc2nc3ccccc3[nH]2)cc1	m5-HT2A agonist 84.9 | OPRM1 ag inactive | HTR2A ag conf inactive
CCc1ccccc1NC(=O)CCS(=O)(=O)c1ccc(OC)cc1	none
CC(=O)OCCN(C)c1cc(SC(C)C)c2nonc2c1[N+](=O)[O-]	none
O=C(N/N=C/c1ccccc1Cl)C1CC1	m5-HT2A agonist 15 | OPRM1 ag inactive | HTR2A ag conf inactive
Cc1noc(C)c1S(=O)(=O)N1CCC(C(=O)N2CCC(N3CCCCC3)CC2)CC1	m5-HT2A agonist 34 | OPRM1 ag inactive | HTR2A ag conf inactive
CC(C)(C)Nc1ncnc2sc(-c3ccccc3)cc12	m5-HT2A agonist 23.0 | OPRM1 ag 0.5 | HTR2A ag conf inactive
O=C1c2ccccc2C(=O)N1CCc1c[nH]c2ccc(O)cc12	m5-HT2A agonist 18 | OPRM1 ag inactive | HTR2A ag conf inactive
COc1cc(NC(=O)CSc2ncnc3sc4c(c23)CCC(C)C4)c(C(=O)O)cc1OC (centres undefined)	none
CCOC(=O)C1CCCN(c2c(NCCCN(CC)c3ccccc3)c(=O)c2=O)C1 (centres undefined)	none
CCOC(=O)c1ccc(NC(=O)Cn2nnc(-c3ccccc3)n2)cc1	m5-HT2A agonist 21 | OPRM1 ag inactive | HTR2A ag conf inactive
CCn1nc(NC(=O)CC(C)C)c2cc3ccc(C)cc3nc21	m5-HT2A agonist 14 | OPRM1 ag inactive | HTR2A ag conf inactive
COc1cc([N+](=O)[O-])ccc1NC(=O)/C=C\C(=O)O	m5-HT2A agonist 22 | OPRM1 ag inactive | HTR2A ag conf inactive
COc1ccccc1C1N(c2ccc(Cl)cc2)C(=O)C2CCCN21 (centres undefined)	none
Cc1nn(CC(=O)Nc2ccc(Br)cc2F)c(=O)c2cccn12	none
COc1ccc(CN2CCN(Cc3cccc(F)c3)CC2)cc1OC	none
